From ChEMBL document CHEMBL4665803, “Discovery of Covalent Inhibitors Targeting the Transcriptional Enhanced Associate Domain Central Pocket” (J Med Chem, 2020)
Calls of active or inactive are those of the source. No cut-off for these calls is given here.

Legend:
[1] = target: T1, Transcriptional enhancer factor TEF-3 (Homo sapiens, UniProt Q15561); assay: Inhibition of CPM binding to N-terminal His6-tagged human TEAD4 (217 to 434 residues) expressed in Escherichia coli BL21-CodonPlus (DE3)-RIPL cells preincubated for 10 mins followed by CPM addition and measured after 1 hr by fluorescence assay; conditions: for inhibition: time 70.0 min
T1 sequence (Q15561 whole entry, the tested form may be a part): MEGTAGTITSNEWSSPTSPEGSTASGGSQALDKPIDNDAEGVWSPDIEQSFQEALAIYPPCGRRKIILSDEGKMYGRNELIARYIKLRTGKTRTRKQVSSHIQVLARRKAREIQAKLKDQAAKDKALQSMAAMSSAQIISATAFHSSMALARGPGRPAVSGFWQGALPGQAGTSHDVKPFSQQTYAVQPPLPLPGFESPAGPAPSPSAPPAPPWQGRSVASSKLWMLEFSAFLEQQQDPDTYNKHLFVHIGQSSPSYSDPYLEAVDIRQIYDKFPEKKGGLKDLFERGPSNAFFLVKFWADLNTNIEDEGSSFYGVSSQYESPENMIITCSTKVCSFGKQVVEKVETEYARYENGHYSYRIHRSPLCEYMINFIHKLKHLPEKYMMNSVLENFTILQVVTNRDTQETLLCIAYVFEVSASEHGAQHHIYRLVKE

[2] = target: T1, Transcriptional enhancer factor TEF-3; assay: Inhibition of FITC-labeled palmitate tracer binding to N-terminal His6-tagged human TEAD4 (217 to 434 residues) expressed in Escherichia coli BL21-CodonPlus (DE3)-RIPL cells preincubated for 10 mins followed by FITC-labeled palmitate tracer addition and measured after 1 hr by fluorescence assay
Summary of the method: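 FP competition in 25 mM HEPES, 150 mM NaCl, pH 6.5: serially diluted compound preincubated 10 min at room temperature with nonacylated hTEAD4, then FITC-palmitate tracer added (final 50 nM protein, 10 nM tracer); shaken 1 h at room temperature, FP at Ex/Em 485/535 nm. Tracer Kd from saturation binding.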

[3] = target: T1, Transcriptional enhancer factor TEF-3; assay: Inhibition of CPM binding to N-terminal His6-tagged human TEAD4 (217 to 434 residues) expressed in Escherichia coli BL21-CodonPlus (DE3)-RIPL cells at 12.5 uM preincubated for 10 mins followed by CPM addition and measured after 1 hr by fluorescence assay relative to control; conditions: time 70.0 min
[4] = target: T1, Transcriptional enhancer factor TEF-3; assay: Binding affinity to nonacylated N-terminal His6-tagged human TEAD4 (217 to 434 residues) expressed in Escherichia coli BL21-CodonPlus (DE3)-RIPL cells assessed as melting temperature at 80 uM after 10 mins by SYPRO orange dye-based differential scanning fluorimetry method (reference value: 41 degreeC)
[5] = target: T1, Transcriptional enhancer factor TEF-3; assay: Selectivity ratio of apparent IC50 for inhibition of CPM binding to N-terminal His6-tagged human TEAD4 (217 to 434 residues) expressed in Escherichia coli BL21-CodonPlus (DE3)-RIPL cells to IC50 for inhibition of FITC-labeled palmitate tracer binding to N-terminal His6-tagged human TEAD4 (217 to 434 residues) expressed in Escherichia coli BL21-CodonPlus (DE3)-RIPL cells
[6] = target: T1, Transcriptional enhancer factor TEF-3; assay: Binding affinity to nonacylated N-terminal His6-tagged human TEAD4 (217 to 434 residues) expressed in Escherichia coli BL21-CodonPlus (DE3)-RIPL cells at 8 equiv after 1 hr by ESI-MS spectrophotometric analysis
Summary of the method: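 Whole-protein ESI–MS: 1 μM hTEAD4 incubated 1 h at room temperature with 8 equiv compound in 25 mM HEPES, 150 mM NaCl, pH 6.5; centrifuged, injected via online desalting column to UPLC-MS; masses deconvoluted to detect adducts.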

[7] = target: T1, Transcriptional enhancer factor TEF-3; assay: Binding affinity to nonacylated N-terminal His6-tagged human TEAD4 (217 to 434 residues) expressed in Escherichia coli BL21-CodonPlus (DE3)-RIPL cells assessed as inhibition of protein-FAM-YAP (50 to 100 residues) interaction preincubated for 10 mins followed by FAM YAP addition and measured after 1 hr by fluorescence assay
Summary of the method: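 FP competition in PBS pH 7.5: serially diluted compound preincubated 10 min at room temperature with TEAD4 protein, then FAM-YAP50–100 added; shaken 1 h at room temperature, FP read at Ex/Em 485/535 nm. Final FAM/protein: nonacylated hTEAD4 2 nM/5 nM; acylated hTEAD4 3 nM/15 nM. Compound stocks 10 mM in DMSO. IC50 from curve fitting.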

[8] = target: Transcriptional enhancer factor TEF-3 (Mus musculus) (UniProt Q62296); assay: Binding affinity to nonacylated mouse TEAD4 at 0.5 mM by 1H-15N HSQC spectra analysis
Sequence of Transcriptional enhancer factor TEF-3 (Mus musculus) (Q62296 whole entry): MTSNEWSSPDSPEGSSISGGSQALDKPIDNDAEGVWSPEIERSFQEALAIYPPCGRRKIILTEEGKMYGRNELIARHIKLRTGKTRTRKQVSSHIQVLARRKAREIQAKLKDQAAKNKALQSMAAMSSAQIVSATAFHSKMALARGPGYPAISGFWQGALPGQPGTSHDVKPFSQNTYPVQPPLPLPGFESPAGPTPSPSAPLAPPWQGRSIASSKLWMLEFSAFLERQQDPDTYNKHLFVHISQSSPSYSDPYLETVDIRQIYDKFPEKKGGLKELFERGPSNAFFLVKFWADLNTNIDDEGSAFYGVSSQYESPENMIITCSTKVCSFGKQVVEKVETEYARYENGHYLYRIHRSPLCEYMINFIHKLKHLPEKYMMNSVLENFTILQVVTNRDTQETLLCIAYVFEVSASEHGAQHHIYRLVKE
Summary of the method: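 1H–15N HSQC of 13C/15N-labeled mTEAD4, deacylated with hydroxylamine; spectra with DMSO or compound (0.5 mM) recorded at 37 °C on a 600 MHz cryoprobe instrument in 20 mM HEPES pH 7.3, 150 mM NaCl, 1 mM DTT; spectra overlaid.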

[9] = target: T1, Transcriptional enhancer factor TEF-3; assay: Inhibition of TEAD4 in HEK293 cells assessed as reduction in ANKRD1 mRNA expression at 1 uM measured after 6 hrs by SYBR green dye based RT-PCR analysis relative to control; format: cell-based
Summary of the method: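 HEK293 cells treated with DMSO or compound for 6 h; ANKRD1 mRNA measured by RT-qPCR relative to the DMSO control.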

O=C(O)c1ccccc1Nc1cccc(C(F)(F)F)c1
inhibition [1]: Dose-dependent effect

O=c1cc(CO)oc(C(Nc2ccccn2)c2ccc(Br)cc2)c1O (configuration not stated)
IC50 [2]: 400 nM
IC50 ([1]; read-out: IC50(app)): 3.7 µM
inhibition [3]: > 50%
Tm [4]: 39 °C

CC(C)c1ccc(C(Nc2ccccc2)c2oc(CO)cc(=O)c2O)cc1 (configuration not stated)
IC50 [2]: 200 nM
IC50 ([1]; read-out: IC50(app)): 1 µM
inhibition [3]: > 50%

Cc1ccnc(NC(c2ccccc2)c2oc(CO)cc(=O)c2O)c1 (configuration not stated)
IC50 [2]: 300 nM
IC50 ([1]; read-out: IC50(app)): 2.4 µM
inhibition [3]: > 50%

O=c1cc(CO)oc(C(Nc2cccc(F)c2)c2ccccn2)c1O (configuration not stated)
IC50 ([1]; read-out: IC50): 8.7 µM
inhibition [3]: > 50%

CSCC[C@H](NCc1oc(CO)cc(=O)c1O)C(=O)O
IC50 ([1]; read-out: IC50): > 100 µM
inhibition [3]: < 50%

O=c1cc(CO)oc(CNc2ccccc2)c1O
IC50 [2]: 36400 nM
IC50 ([1]; read-out: IC50(app)): > 100 µM
inhibition [3]: > 50%

O=c1cc(CO)oc(CN2CCN(c3ccccn3)CC2)c1O
IC50 ([1]; read-out: IC50): > 100 µM
inhibition [3]: < 50%

Cc1ccc(C(Nc2ccccc2)c2oc(CO)cc(=O)c2O)cc1 (configuration not stated)
IC50 [2]: 200 nM
IC50 ([1]; read-out: IC50(app)): 1.3 µM
inhibition [3]: > 50%

O=c1cc(CO)oc(C(Nc2ccccn2)c2cccnc2)c1O (configuration not stated)
IC50 [2]: 14700 nM
IC50 ([1]; read-out: IC50(app)): > 100 µM
inhibition [3]: > 50%

O=c1cc(CO)oc(C(Nc2ccccn2)c2ccccc2)c1O (configuration not stated)
IC50 [2]: 300 nM
IC50 ([1]; read-out: IC50(app)): 3.1 µM
inhibition [3]: > 50%

O=c1cc(CO)oc(C(c2ccccc2)N2Cc3ccccc3C2)c1O (configuration not stated)
IC50 [2]: 900 nM
IC50 ([1]; read-out: IC50(app)): 13.2 µM
inhibition [3]: > 50%

O=c1cc(CO)oc(C(Nc2ccccc2)C2CCCCC2)c1O (configuration not stated)
IC50 [2]: 22600 nM
IC50 ([1]; read-out: IC50(app)): > 100 µM
inhibition [3]: > 50%

O=c1cc(CO)oc(C(Nc2cccc(F)c2)c2ccccc2)c1O (configuration not stated)
IC50 [2]: 200 nM
IC50 ([1]; read-out: IC50(app)): 1.5 µM
inhibition [3]: > 50%

NC(=O)c1ccc(NC(c2ccccc2)c2oc(CO)cc(=O)c2O)cc1 (configuration not stated)
IC50 [2]: 300 nM
IC50 ([1]; read-out: IC50(app)): 1.7 µM
inhibition [3]: > 50%

CC(C)C(Nc1ccccc1)c1oc(CO)cc(=O)c1O (configuration not stated)
IC50 [2]: 38100 nM
IC50 ([1]; read-out: IC50(app)): > 100 µM
inhibition [3]: > 50%

O=c1cc(CO)oc(C(Nc2nccs2)c2ccc(F)cc2)c1O (configuration not stated)
IC50 ([1]; read-out: IC50): 43.1 µM
inhibition [3]: > 50%

COc1c(C(Nc2ccccn2)c2ccccc2F)oc(CO)cc1=O (configuration not stated)
IC50 [2]: 49900 nM
IC50 ([1]; read-out: IC50(app)): > 100 µM
inhibition [3]: < 50%
Ratio IC50 [5]: > 200

CCOC(=O)C1CCCN(Cc2oc(CO)cc(=O)c2O)C1 (configuration not stated)
IC50 ([1]; read-out: IC50): > 100 µM
inhibition [3]: < 50%

CC(C)NC(c1ccccc1)c1oc(CO)cc(=O)c1O (configuration not stated)
IC50 [2]: 1500 nM
IC50 ([1]; read-out: IC50(app)): 16.8 µM
inhibition [3]: > 50%

O=c1cc(CO)oc(C(Nc2nccs2)c2ccccc2)c1O (configuration not stated)
IC50 [2]: 5600 nM
IC50 ([1]; read-out: IC50(app)): 53.4 µM
inhibition [3]: > 50%
Tm [4]: 41 °C

O=c1cc(CO)oc(C(Nc2ccccc2)c2ccc(Br)cc2)c1O (configuration not stated)
IC50 [2]: 200 nM
IC50 ([1]; read-out: IC50(app)): 1.2 µM
inhibition [3]: > 50%

CCCCCCCCCCCCCCCC(=O)O
inhibition [1]: Dose-dependent effect

O=c1cc(CO)oc(C(Nc2ncccn2)c2ccccc2)c1O (configuration not stated)
IC50 [2]: 13400 nM
IC50 ([1]; read-out: IC50(app)): > 100 µM
inhibition [3]: > 50%

O=c1cc(CO)oc(C(Nc2nc3ccccc3[nH]2)c2ccccc2)c1O (configuration not stated)
IC50 [2]: 6400 nM
IC50 ([1]; read-out: IC50(app)): > 100 µM
inhibition [3]: > 50%

O=c1cc(CO)oc(C(Nc2ccccn2)c2ccccc2F)c1O (configuration not stated)
IC50 [2]: 300 nM
IC50 ([1]; read-out: IC50): 3.2 µM
IC50 ([1]; read-out: IC50(app)): 3.2 µM
inhibition [3]: > 50%

NC(=O)c1ccc(C(Nc2ccccc2)c2oc(CO)cc(=O)c2O)cc1 (configuration not stated)
IC50 [2]: 300 nM
IC50 ([1]; read-out: IC50(app)): 1.5 µM
inhibition [3]: > 50%

O=c1cc(CO)oc(C(Nc2ccccc2)c2ccccn2)c1O (configuration not stated)
IC50 [2]: 500 nM
IC50 ([1]; read-out: IC50(app)): 18.9 µM
inhibition [3]: > 50%

O=c1cc(CO)oc(C(NCc2ccccc2)c2ccccc2)c1O (configuration not stated)
IC50 [2]: 400 nM
IC50 ([1]; read-out: IC50(app)): 4 µM
inhibition [3]: > 50%

O=C(CCl)c1ccccc1Nc1cccc(C(F)(F)F)c1
IC50 [2]: 14100 nM
IC50 ([1]; read-out: IC50(app)): 0.8 µM
inhibition [1]: Dose-dependent effect

O=c1cc(CO)oc(C(Nc2ccccc2)c2ccccc2F)c1O (configuration not stated)
IC50 [2]: 100 nM
IC50 ([1]; read-out: IC50(app)): 0.7 µM
inhibition [3]: > 50%

O=c1cc(CO)oc(C(Nc2ccccn2)c2ccccn2)c1O (configuration not stated)
IC50 [2]: 16000 nM
IC50 ([1]; read-out: IC50(app)): > 100 µM
inhibition [3]: > 50%

O=C(O)c1cccnc1Nc1cccc(C(F)(F)F)c1 [NIFLUMIC ACID]
IC50 [2]: 5900 nM
IC50 ([1]; read-out: IC50(app)): 41.9 µM
inhibition [1]: Dose-dependent effect

COc1c(C(Nc2ccccc2)c2ccccc2)oc(CO)cc1=O (configuration not stated)
Activity [6]: inactive
IC50 [2]: 41600 nM
IC50 ([1]; read-out: IC50(app)): > 100 µM
inhibition [3]: < 50%
IC50 [7]: 9.5 µM
Activity [8]: inactive
Ratio IC50 [5]: > 200
Tm [4]: 41 °C
inhibition [9]: inactive

O=c1cc(CO)oc(C(Nc2ccccc2)c2ccc(F)cc2)c1O (configuration not stated)
IC50 [2]: 300 nM
IC50 ([1]; read-out: IC50(app)): 1.9 µM
inhibition [3]: > 50%

O=c1cc(CO)oc(C(Nc2ccccc2)c2ccc3ccccc3c2)c1O (configuration not stated)
IC50 [2]: 200 nM
IC50 ([1]; read-out: IC50(app)): 1.1 µM
inhibition [3]: > 50%

NC(=O)c1ccc(NC(c2ccccn2)c2oc(CO)cc(=O)c2O)cc1 (configuration not stated)
IC50 [2]: 1100 nM
IC50 ([1]; read-out: IC50(app)): 9.2 µM
inhibition [3]: > 50%
